Laboratory results published in ChEMBL document CHEMBL1125040, “Reversible inhibitors of the gastric (H+/K+)-ATPase. 1. 1-Aryl-4-methylpyrrolo[3,2-c]quinolines as conformationally restrained analogues of 4-(arylamino)quinolines” (J Med Chem, 1990).

Experiments:
[1] = system: Rattus norvegicus; experiment: In vivo inhibition of rat gastric secretion was determined at a dose of 10 uM/kg; assay type: functional, Stomach
Outline: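 Pentagastrin-stimulated lumen-perfused rats given a single iv bolus of 10 μmol/kg. Acid output measured in the gastric perfusate. Percent inhibition taken at peak inhibition relative to the secretory plateau immediately before dosing; mean of four rats ± SEM.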

[2] = system: Rattus norvegicus; experiment: In vivo antisecretory activity was determined for inhibition of gastric secretion in rat; assay type: functional; details: Stomach
Outline: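 Lumen-perfused rat stimulated with pentagastrin; compound given as iv bolus; acid output measured in gastric perfusate. Percent inhibition taken at peak inhibition versus secretory plateau just before dosing.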

[3] = pKa value was determined; assay type: physicochemical
[4] = organism: Sus scrofa; experiment: In vitro inhibition of [14C]-aminopyrine accumulation was determined in gastric vesicles of pig with outside vesicle pH 7; details: Stomach
[5] = system: Rattus norvegicus; experiment: In vivo antisecretory activity was determined for inhibition of gastric secretion in rat; rats died at doses giving less than 50% inhibition; assay type: organism-based, Stomach

Compound	pKa [3]	IC50 [4] [nM]	Inhibition [1] [%]	ED50 [2] [µmol/kg]	ED50 [5]
COc1ccc2[nH]c([S+]([O-])Cc3ncc(C)c(OC)c3C)nc2c1 (centres undefined) [OMEPRAZOLE]	–	–	–	0.45	–
Cc1ccccc1N1CCc2c1c1ccccc1[n+]([O-])c2C	–	–	40	–	–
Cc1cc(O)ccc1N1CCc2c(C)nc3ccccc3c21	–	–	41	–	–
COc1cccc2c3c(c(C)nc12)CCN3Cc1ccccc1	–	1600	0	–	Toxic
Cc1ccccc1N1CCc2c(C)nc3c(F)cccc3c21	–	–	26	–	–
COc1cccc2c3c(c(C)nc12)CCN3c1ccccc1	–	84	17	–	Toxic
COc1ccccc1N1CCc2c(C)nc3c(OC)cccc3c21	–	230	–	–	Toxic
Cc1ccccc1N1CCc2c(C)nc3c(C)cccc3c21	–	28	43	–	–
Cc1cccc(C)c1N1CCc2c(C)nc3ccccc3c21	–	–	18	–	–
COc1ccc(N2CCc3c(C)nc4c(OC)cccc4c32)c(C)c1	–	–	45	–	–

Second part, led by results:

pKa [3]	IC50 [4] [nM]	Compound	Inhibition [1] [%]	ED50 [2] [µmol/kg]	ED50 [5]
7.4	34	COc1cccc2c1nc(C)c1ccn(-c3ccccc3C)c12	48	7.1	–
–	> 30000	Cc1ccccc1-n1c(S)nc2cnc3ccccc3c21	–	–	–
–	2400	COc1cccc2c3c(c(C)[n+](C)c12)CCN3c1ccccc1C	–	–	–
–	61	Cc1ccccc1N1CCc2c(C)nc3c(O)cccc3c21	23	–	–
–	> 30000	Cc1ccccc1-n1nnc2cnc3ccccc3c21	–	–	–
–	37	CCOC(=O)c1cnc2c(OC)cccc2c1Nc1ccccc1C	–	8.2	–
–	13	Cc1nc2c(OCc3ccccc3)cccn2c1CC#N	–	0.31	–
–	28	Cc1ccccc1N1CCc2c(C)nc3ccccc3c21	42	–	–
–	110	COc1cccc2c3c(cnc12)CCCN3c1ccccc1C	21	–	–
–	26	COc1ccc(N2CCc3c(C)nc4ccccc4c32)c(C)c1	51	–	–
9.5	36	COc1cccc2c3c(c(C)nc12)CCN3c1ccccc1C	–	19.8	–
–	2230	Cc1ccccc1-n1cnc2cnc3ccccc3c21	–	–	–
